The values below come from PMC10790741 (Journal of Pharmacy & Bioallied Sciences, 2023).

“Also recorded” adds a separate entry of the source.

The data set relates to male albino mice. As to the kind of experiment: Neurotoxicity, rotarod test. The format is in vivo. Particulars: 0.5 and 4 h. The essentials:
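Male albino mice (25–30 g) were trained on a rotating rod (3.2 cm outer diameter, 10 rpm). Test compound was given at 30, 100 and 300 mg/kg, and mice were checked at 0.5 and 4 h. Neurotoxicity was failure to keep balance on the rod for 1 min, across three trials. The toxic dose was the dose at which 50% of animals fell.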
On the technique in general: Falling from the rotarod earlier than controls is read as motor impairment.

For the molecule `COc1ccc2ccc(C(/C=C/c3c[nH]c4ccccc34)N3C=CC(C(=O)O)C=C3)cc2c1` (centres unmarked) [5g, (E)-1-(3-(1H-indol-3-yl)-1-(7-methoxynaphthalen-2-yl)allyl)-1,4-dihydropyridine-4-carboxylic acid], the “Neurotoxicity (result in words)” value was “neurotoxic; also recorded: motor impairing”. Next, `Cc1ccc2ccc(C(/C=C/c3c[nH]c4ccccc34)N3C=CC(C(=O)O)C=C3)cc2c1` (centres unmarked) [5i, (E)-1-(3-(1H-indol-3-yl)-1-(7-methylnaphthalen-2-yl)allyl)-1,4-dihydropyridine-4-carboxylic acid]: “neurotoxic”.
